Common to all, as to assay type: functional
Assay [1] deals with Staphylococcus epidermidis. Nature of the assay: Antibacterial activity against clinical isolate methicillin resistant Staphylococcus epidermidis AB 735 assessed as inhibition of bacterial growth incubated for 22 to 24 hrs. As to conditions: time 22-24 hrs.
The test system of assay [2] is Mycobacterium tuberculosis. The assay can be described thus: Antibacterial activity against Mycobacterium tuberculosis H37Rv ATCC 25618 assessed as inhibition of bacterial growth incubated for 2 days by CLSI protocol based broth microdilution method. To be noted: H37Rv ATCC 25618, 48 h, time 2 day. For orientation: In broth dilution the organism is exposed to a series of concentrations in liquid medium.

Another assay deals with Acinetobacter baumannii. The assay can be described thus: Antibacterial activity against clinical isolate Acinetobacter baumannii BAA 747 assessed as inhibition of bacterial growth incubated for 22 to 24 hrs. As to conditions: time 22-24 hrs.
The test system of assay [3] is Mycolicibacterium smegmatis. The assay can be described thus: Antibacterial activity against Mycobacterium smegmatis ATCC 607 assessed as inhibition of bacterial growth incubated for 2 days by CLSI protocol based broth microdilution method. As to conditions: ATCC 607, 48 h, time 2 day. Summed up: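 CLSI broth microdilution in Middlebrook 7H9 with 10% ADC. Compounds are dissolved in DMSO at 4.0 mg/mL (stock) and serially diluted from 64 to 0.015 µg/mL. Inoculum is ~10⁵ CFU/mL, checked by plating on 7H11 agar. Rifampin and levofloxacin are positive controls; drug-free broth with DMSO is the negative control. Growth inhibition is read after 2 days at 37 °C as MIC.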

In a further assay the test system is Moraxella catarrhalis. Nature of the assay: Antibacterial activity against Moraxella catarrhalis ATCC 25238 assessed as inhibition of bacterial growth incubated for 22 to 24 hrs. As to conditions: time 22-24 hrs. In short, it runs like this: (§1)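 Broth MIC referenced to an earlier protocol. Inocula come from mid-log cultures sub-cultured on soybean casein digest agar, adjusted to McFarland (~10⁸ CFU/mL), then diluted to ~10⁵ CFU/mL. Compounds and controls are serially diluted from 64 to 0.03 µg/mL. Tested in triplicate, read after 22–24 h at 37 °C. MIC is the lowest concentration with no visible growth.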

Another assay concerns Escherichia coli. Nature of the assay: Antibacterial activity against clinical isolate Escherichia coli AB 117 assessed as inhibition of bacterial growth incubated for 22 to 24 hrs. As to conditions: time 22-24 hrs.
For another assay, the system named is Klebsiella pneumoniae. The assay can be described thus: Antibacterial activity against clinical isolate Klebsiella pneumoniae AB 356 assessed as inhibition of bacterial growth incubated for 22 to 24 hrs. To be noted: time 22-24 hrs.
The next assay deals with Enterococcus faecium. The assay can be described thus: Antibacterial activity against Enterococcus faecium ATCC 49624 assessed as inhibition of bacterial growth incubated for 22 to 24 hrs. As to conditions: time 22-24 hrs. Summed up:
as §1

In assay [4] the test system is Staphylococcus aureus. The assay can be described thus: Antibacterial activity against methicillin sensitive Staphylococcus aureus ATCC 29213 assessed as inhibition of bacterial growth incubated for 22 to 24 hrs. As to conditions: time 22-24 hrs. Summed up: as §1
Assay [5] has as its system Staphylococcus aureus. The assay can be described thus: Antibacterial activity against methicillin resistant Staphylococcus aureus ATCC 33591 assessed as inhibition of bacterial growth incubated for 22 to 24 hrs. To be noted: time 22-24 hrs. In short, it runs like this:
(§2)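 Broth microdilution MIC. Strains were subcultured on Soybean Casein Digest Agar, and inocula were taken from mid-log culture, adjusted to McFarland (~10⁸ CFU/mL), then diluted to ~10⁵ CFU/mL. Serial dilutions ran from 64 to 0.03 µg/mL. Plates were incubated 22–24 h at 37 °C, in triplicate. MIC was the lowest concentration with no visible growth.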

The test system of another assay is Enterococcus faecalis. Nature of the assay: Antibacterial activity against vancomycin resistant Enterococcus faecalis ATCC 700802 assessed as inhibition of bacterial growth incubated for 22 to 24 hrs. As to conditions: time 22-24 hrs. In short, it runs like this:
as §2

Another assay concerns Pseudomonas aeruginosa. The assay can be described thus: Antibacterial activity against clinical isolate Pseudomonas aeruginosa AB 645 assessed as inhibition of bacterial growth incubated for 22 to 24 hrs. To be noted: time 22-24 hrs.

In brackets after ≈: the same amount, converted by molar mass.

As a reminder, the MIC is the lowest concentration found to suppress growth. On to `COc1cc(CN2CCN(C(=O)c3cccc(Cl)c3)CC2)nc2ccc(F)cc12`, for which the MIC in assay [1] was greater than 64 mg/L; in assay [2] it was greater than 64 mg/L; with Acinetobacter baumannii, greater than 64 mg/L; in [3], greater than 64 mg/L; in the assay with Moraxella catarrhalis, 64 mg/L (≈ 155 µM); with Escherichia coli, greater than 64 mg/L. For the same compound, the MIC in the assay on Klebsiella pneumoniae, with Enterococcus faecium, in the assay with Staphylococcus aureus [4], with Staphylococcus aureus [5], in the assay on Enterococcus faecalis and in the assay with Pseudomonas aeruginosa was greater than 64 mg/L throughout.

In the case of `COc1cc(CN2CCN(C(=O)c3cccc(F)c3)CC2)nc2ccc(F)cc12`, the MIC (in [1]; in assay [2]; in the assay on Acinetobacter baumannii; in assay [3]; in the assay with Moraxella catarrhalis; with Escherichia coli) was greater than 64 mg/L each time. Also, the MIC with Klebsiella pneumoniae, in the assay with Enterococcus faecium, with Staphylococcus aureus [4], in the assay on Staphylococcus aureus [5], in the assay on Enterococcus faecalis and in the assay on Pseudomonas aeruginosa was greater than 64 mg/L in each case.

Consider `COc1cc(CN2CCN(S(=O)(=O)c3ccc(Cl)cc3Cl)CC2)nc2ccc(F)cc12`, for which the MIC (in assay [1]; in assay [2]; with Acinetobacter baumannii; in assay [3]; in the assay on Moraxella catarrhalis; in the assay with Escherichia coli) was greater than 64 mg/L in each case. The MIC in the assay with Klebsiella pneumoniae, in the assay with Enterococcus faecium, with Staphylococcus aureus [4], with Staphylococcus aureus [5], in the assay with Enterococcus faecalis and in the assay on Pseudomonas aeruginosa was greater than 64 mg/L throughout.

As for `COc1ccc(C(=O)N2CCN(Cc3cc(OC)c4cc(F)ccc4n3)CC2)cc1`, the MIC (in assay [1]; in assay [2]; in the assay on Acinetobacter baumannii; in [3]; with Moraxella catarrhalis; with Escherichia coli) was greater than 64 mg/L throughout. Further, the MIC in the assay with Klebsiella pneumoniae, in the assay with Enterococcus faecium, in the assay on Staphylococcus aureus [4], in the assay with Staphylococcus aureus [5], with Enterococcus faecalis and in the assay with Pseudomonas aeruginosa was greater than 64 mg/L throughout.

As to `COc1cc(CN2CCN(S(=O)(=O)c3ccc(C)cc3)CC2)nc2ccc(F)cc12`, the MIC is 32 mg/L (≈ 74.5 µM) in assay [1]; greater than 64 mg/L in assay [2]; greater than 64 mg/L with Acinetobacter baumannii; greater than 64 mg/L in assay [3]; 16 mg/L (≈ 37.3 µM) with Moraxella catarrhalis; greater than 64 mg/L in the assay with Escherichia coli. In addition, the MIC in the assay on Klebsiella pneumoniae was greater than 64 mg/L; in the assay with Enterococcus faecium, greater than 64 mg/L; with Staphylococcus aureus [4], 64 mg/L (≈ 149 µM); in the assay on Staphylococcus aureus [5], greater than 64 mg/L; with Enterococcus faecalis it was greater than 64 mg/L; in the assay on Pseudomonas aeruginosa, greater than 64 mg/L.

Take `COc1cc(CN2CCN(C(=O)c3ccccc3F)CC2)nc2ccc(F)cc12`: the MIC (in [1]; in assay [2]; in the assay with Acinetobacter baumannii; in assay [3]; with Moraxella catarrhalis; with Escherichia coli) was greater than 64 mg/L each time. In addition, the MIC with Klebsiella pneumoniae, with Enterococcus faecium, in the assay on Staphylococcus aureus [4], in the assay with Staphylococcus aureus [5], in the assay on Enterococcus faecalis and in the assay with Pseudomonas aeruginosa was greater than 64 mg/L in each case.

Turning to `COc1cccc(C(=O)N2CCN(Cc3cc(OC)c4cc(OC)ccc4n3)CC2)c1`, the MIC (in assay [1]; in assay [2]; in the assay with Acinetobacter baumannii; in [3]; with Moraxella catarrhalis; in the assay with Escherichia coli) was greater than 64 mg/L in each case. Moreover, the MIC in the assay with Klebsiella pneumoniae, in the assay on Enterococcus faecium, in the assay with Staphylococcus aureus [4], in the assay on Staphylococcus aureus [5], in the assay with Enterococcus faecalis and in the assay on Pseudomonas aeruginosa was greater than 64 mg/L each time.

For `COc1ccc2nc(CN3CCN(C(=O)c4ccccc4OC)CC3)cc(OC)c2c1`, the MIC (in assay [1]; in [2]; in the assay with Acinetobacter baumannii; in assay [3]; in the assay with Moraxella catarrhalis; in the assay on Escherichia coli) was greater than 64 mg/L each time. Further, the MIC with Klebsiella pneumoniae, in the assay on Enterococcus faecium, in the assay with Staphylococcus aureus [4], with Staphylococcus aureus [5], in the assay with Enterococcus faecalis and in the assay with Pseudomonas aeruginosa was greater than 64 mg/L in each case.

For `COc1ccc2nc(CN3CCN(C(=O)C4CCC4)CC3)cc(OC)c2c1`, the MIC in assay [1] is greater than 64 mg/L; in assay [2] it was greater than 64 mg/L; in the assay on Acinetobacter baumannii it was greater than 64 mg/L; in assay [3] it was greater than 64 mg/L; with Moraxella catarrhalis, 2 mg/L (≈ 5.41 µM); in the assay with Escherichia coli, greater than 64 mg/L. For the same compound, the MIC in the assay with Klebsiella pneumoniae, in the assay on Enterococcus faecium, in the assay on Staphylococcus aureus [4], in the assay with Staphylococcus aureus [5], in the assay with Enterococcus faecalis and with Pseudomonas aeruginosa was greater than 64 mg/L throughout.

For the compound `COc1ccc(S(=O)(=O)N2CCN(Cc3cc(OC)c4cc(F)ccc4n3)CC2)cc1`, the MIC (in assay [1]; in [2]; in the assay with Acinetobacter baumannii; in [3]; with Moraxella catarrhalis; in the assay on Escherichia coli) was greater than 64 mg/L throughout. Also, the MIC in the assay with Klebsiella pneumoniae, in the assay with Enterococcus faecium, in the assay with Staphylococcus aureus [4], in the assay with Staphylococcus aureus [5], in the assay on Enterococcus faecalis and in the assay on Pseudomonas aeruginosa was greater than 64 mg/L in each case.

Regarding `COc1cc(CN2CCN(S(=O)(=O)c3ccc(NC(C)=O)cc3)CC2)nc2ccc(F)cc12`, the MIC in [1] was 64 mg/L (≈ 135 µM); in [2] it was greater than 64 mg/L; in the assay on Acinetobacter baumannii, greater than 64 mg/L; in assay [3], greater than 64 mg/L; in the assay with Moraxella catarrhalis it was 32 mg/L (≈ 67.7 µM); in the assay with Escherichia coli, greater than 64 mg/L. Moreover, the MIC with Klebsiella pneumoniae, in the assay on Enterococcus faecium, in the assay with Staphylococcus aureus [4], in the assay on Staphylococcus aureus [5], in the assay on Enterococcus faecalis and with Pseudomonas aeruginosa was greater than 64 mg/L each time.

For the compound `COc1cc(CN2CCN(C(=O)c3ccccc3C)CC2)nc2ccc(F)cc12`, the MIC (in [1]; in [2]; in the assay with Acinetobacter baumannii; in [3]; with Moraxella catarrhalis; in the assay with Escherichia coli) was greater than 64 mg/L each time. The MIC with Klebsiella pneumoniae, in the assay on Enterococcus faecium, in the assay with Staphylococcus aureus [4], in the assay with Staphylococcus aureus [5], in the assay on Enterococcus faecalis and in the assay with Pseudomonas aeruginosa was greater than 64 mg/L in each case.

The values are drawn from ChEMBL document CHEMBL5230166, “Novel quinoline-piperazine hybrids: the design, synthesis and evaluation of antibacterial and antituberculosis properties” (RSC Med Chem, 2023).
